How the values were obtained:
[1] = system: CYP2A6-transduced BEAS-2B cells; experiment: Cell viability by LDH release; assay type: cell-based; conditions: flavoring agent at 500 μM, 2 h total exposure, 50 μM coumarin, Figure S4
How it was run: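 CYP2A6-transduced BEAS-2B cells were grown to confluence in KGM and switched to KBM. They were exposed to flavoring agent at 500 μM for 1 h, then coumarin was added to 50 μM, for 2 h total, in triplicate wells. Medium was incubated 30 min with tetrazolium substrate and read at 490 nm absorbance. Maximal LDH was set by lysis buffer.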

CYP2A6 [2] = target: T1, CYP2A6 (Homo sapiens, UniProt P11509); experiment: Cellular CYP2A6 inhibition screening; assay type: cell-based; conditions: for inhibition of cellular CYP2A6: flavoring agent at 500 μM
T1 sequence (P11509 1-494): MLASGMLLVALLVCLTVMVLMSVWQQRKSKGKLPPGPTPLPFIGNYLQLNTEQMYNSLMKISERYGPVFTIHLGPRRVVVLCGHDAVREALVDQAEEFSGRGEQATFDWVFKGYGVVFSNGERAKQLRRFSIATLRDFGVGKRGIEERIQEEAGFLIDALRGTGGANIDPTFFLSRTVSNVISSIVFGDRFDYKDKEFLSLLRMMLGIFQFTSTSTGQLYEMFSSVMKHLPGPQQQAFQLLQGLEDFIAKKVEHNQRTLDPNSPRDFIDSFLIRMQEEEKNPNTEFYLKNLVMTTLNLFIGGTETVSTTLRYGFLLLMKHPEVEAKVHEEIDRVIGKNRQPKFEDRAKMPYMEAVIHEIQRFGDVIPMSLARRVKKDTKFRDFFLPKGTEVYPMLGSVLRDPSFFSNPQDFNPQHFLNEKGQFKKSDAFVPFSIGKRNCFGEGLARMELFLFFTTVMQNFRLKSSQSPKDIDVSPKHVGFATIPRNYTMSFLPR

CYP2A6 [3] = target: T1, CYP2A6; conditions: 50 μM tranylcypromine pretreatment 1 h, then 100 μM coumarin 1 h

In the case of `O=Cc1ccccc1` [benzaldehyde], the “mean percent of maximal LDH” value [1] is reported as 8.9% and the IC50 (CYP2A6 [2]) is reported as 7.6 µM.

In the case of `O=C/C=C/c1ccccc1` [cinnamaldehyde, trans-cinnamaldehyde], the “mean percent of maximal LDH” value [1] is reported as 6.6% and the IC50 (CYP2A6 [2]) is reported as 7.4 µM.

In the case of `Cl.N[C@@H]1C[C@H]1c1ccccc1` (relative stereo) [tranylcypromine, trans-2-Phenylcyclopropylamine hydrochloride], the “fluorescence (7-hydroxycoumarin formation) in CYP2A6-transduced cells” value (CYP2A6 [3]) is reported as “strongly reduced”.

For `COc1cc(C=O)ccc1O` [vanillin], the IC50 (CYP2A6 [2]) was 200 µM and the “inhibition of cellular CYP2A6” value (CYP2A6 [2]) was “near-maximal inhibition”.

`CC(=O)OCCC(C)C` [isoamyl acetate] was tested, and the IC50 (CYP2A6 [2]) was over 500 µM and the “inhibition of cellular CYP2A6” value (CYP2A6 [2]) was “negligible inhibition”.

— publication PMC10061538 (ACS Omega, 2023)
